# Assay outcomes: PubChem, several laboratories
# Runt-SMMHC FRET: inhibitors of RUNX1 Runt–CBFb-SMMHC binding, primary screen, biochemical, FRET, Cerulean-Runt, Venus-CBFb-SMMHC, uHTS; inhibition, % at 20 µM; Cerulean-Runt/Venus-CBFb-SMMHC FRET ratio 530/480, 1 h; AID 1434, 2008; Runt-related transcription factor 1 (Homo sapiens) + Core-binding factor subunit beta …; actives 0.74% (n = 220,000);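 active = mean inhibition across duplicate retests at 20 µM reaching about 50%, limit read from the data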;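 also: 0% = DMSO wells and 100% = wells with excess untagged CBFb-SMMHC; inhibitors lower the FRET ratio by blocking Runt binding to CBFb-SMMHC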
# RanGTP-Impb inh: inhibitors of RanGTP-importin-beta interaction, primary screen, biochemical, FRET, CFP-Ran, YFP-importin-beta, homogeneous; Ran GTPase (GTP-bound) - importin-beta complex; cell-free CFP-Ran/YFP-importin-beta FRET ratio; inhibition, % (test concentration not listed); actives 1.1% (n = 300,000); AID 2216, 2009;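 active = more than half of the replicate wells show a fall in the fluorescence ratio signal beyond about 16%, limit read from the data, passing the limit was not always enough; inconclusive = exactly half of the replicate wells pass the set limit; inactive = fewer than half of replicates pass the limit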;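 also: 0% = DMSO wells and 100% = Ran loaded with GDP instead of GTP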
# Runt-CBFb FRET: inhibitors of RUNX1 Runt–CBFb binding, primary screen, biochemical, FRET, Cerulean-Runt, Venus-CBFb, uHTS; Runt-related transcription factor 1 (Homo sapiens) + Core-binding factor subunit beta …; inhibition, % at 20 µM; Cerulean-Runt/Venus-CBFb FRET ratio 530/480, 1 h; AID 1496, 2009; actives 0.46% (n = 220,000);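 active = inhibition over about 50% at 20 µM in the single-dose screen, limit read from the data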;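 also: 0% = DMSO wells and 100% = excess unlabeled CBFb competitor control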
#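 Measured by: fluorescence energy transfer, 422 nm excitation, 530/480 nm emission; test system: Cerulean-tagged RUNX1 Runt domain (FRET donor) fusion protein; buffer or medium: Tris pH 7.5 buffer with BSA; compound: one dose, 20 µM compound, 1% DMSO; times: two 1 h room-temperature incubations shielded from light; benchmarks: unlabeled CBFb 5 µM, positive control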
# Hck-Nef inh: inhibitors of Nef-activated human Hck kinase, primary screen, biochemical, Z-Lyte FRET, 384-well, Hck-YEEI; actives 0.68% (n = 220,000); inhibition, % at 20 µM; Tyrosine-protein kinase HCK (Homo sapiens), P08631; AID 463187, 2010; Recombinant Hck-YEEI plus Nef, Z-Lyte FRET kinase assay;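 active = Hck-Nef kinase inhibition above about 50%, limit read from the data; inactive = inhibition below that limit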;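 also: 0% = DMSO with Hck plus Nef and 100% = Hck alone without Nef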
# Target sequence (P08631 whole entry, looked up): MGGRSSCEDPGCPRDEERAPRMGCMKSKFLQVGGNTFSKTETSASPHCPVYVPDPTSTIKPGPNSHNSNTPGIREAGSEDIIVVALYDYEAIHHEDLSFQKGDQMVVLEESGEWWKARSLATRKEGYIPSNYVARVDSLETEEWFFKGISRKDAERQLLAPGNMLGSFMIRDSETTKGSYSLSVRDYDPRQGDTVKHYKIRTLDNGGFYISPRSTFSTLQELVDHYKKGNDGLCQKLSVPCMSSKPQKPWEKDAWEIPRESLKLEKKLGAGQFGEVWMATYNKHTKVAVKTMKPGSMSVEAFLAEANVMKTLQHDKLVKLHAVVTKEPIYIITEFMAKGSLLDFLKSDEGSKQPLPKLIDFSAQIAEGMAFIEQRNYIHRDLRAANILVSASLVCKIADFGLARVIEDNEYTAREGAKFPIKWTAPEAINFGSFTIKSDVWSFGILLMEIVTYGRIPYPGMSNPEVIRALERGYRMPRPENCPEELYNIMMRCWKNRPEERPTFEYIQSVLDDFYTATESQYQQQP
# The depositor's hits bear a star; ? = inconclusive; . = no result given; + = active, no number. A selection: hits, their analogues and other compounds. The true share with any hit is near 1.7%.
SMILES,Runt-SMMHC FRET,RanGTP-Impb inh,Runt-CBFb FRET,Hck-Nef inh
COc1ccc(C(=O)NCCNc2nc3c(C)cccc3cc2C#N)cc1OC,.,40*,.,.
Cc1cc(C)c(C#N)c(SCc2nc3ccccc3[nH]2)n1,13,19*,4,6
Cc1c(OC(=O)CNC(=O)OC(C)(C)C)ccc2c3c(c(=O)oc12)CCC3,83*,.,37,64*
CCCCn1nc(NC(=O)CC(C)C)c2cc3cc(OC)ccc3nc21,.,84*,.,.
COC(=O)C1=CNC=C(C(=O)OC)C1c1ccccc1Cl,146*,.,72*,66*
Cc1c(C#N)c(N)nc2c3c(sc12)NC(=O)CC3c1ccc(Cl)cc1 (centres undefined),8,3,5,46
Cc1cc(C)c(S(=O)(=O)N(C)CC(=O)N2CCCCC2)c(C)c1,2,-1,0,-3
Cc1cc2c(cc1C)CN(c1ccccc1)C2,-3,2,1,-26
Cc1ccccc1-n1c(=O)c(C#N)cc2c(=O)n3ccccc3nc21,59*,128*,19,+
O=C(Nc1ccccc1C(=O)O)c1ccc(NC(=O)C2CCCCC2)cc1,.,3,.,.
CCOC(=O)C1CCN(c2nc3cc(OC)ccc3cc2C#N)CC1,2,-1,15,7
CC(=O)COc1ccc2c3c(c(=O)oc2c1C)CCCCC3,4,?,0,0
CC(=O)N(C1=C(Cl)C(=O)c2ccccc2C1=O)C1CCCCC1,70*,4,33,-39
COc1cc(OC)c(C2CC(=O)N3CN(c4ccc(C)cc4)CSC3=C2C#N)cc1OC (centres undefined),101*,-93,101*,2
Cc1ccc2nc3c(cc(C(=O)NCC4CCCO4)n3C)c(=O)n2c1 (centres undefined),89*,.,19,27
COc1cc(C(=O)NCC(=O)NCCN2C(=O)S/C(=C\c3ccccc3Cl)C2=O)cc(OC)c1OC,.,-1,.,.
CC(Oc1coc(CN2CCN(C(=O)c3ccco3)CC2)cc1=O)c1ccccc1 (centres undefined),.,2,.,.
CS(=O)(=O)C1=NSC2=NC(=O)/C(=C\c3ccc(-c4ccccc4)o3)C(=N)N21,82,.,39,-1
COc1ccc2nc(NCCCNC(=O)c3cc(OC)c(OC)c(OC)c3)c(C#N)cc2c1,38,126*,57*,6
O=C1OC(/C(=C\Nc2cc(Cl)ccc2O)[N+](=O)[O-])c2ccccc21 (centres undefined),13,-3,29,15
CCOc1cc(C2C(C#N)=C(N)Oc3cc(N)ccc32)ccc1O (centres undefined),.,69*,.,.
CN(Cc1ccccc1)c1ccc(N2C(=O)CCCC2=O)cc1[N+](=O)[O-],-15,2,-3,4
COc1ccc2nc(N3CCC(C)CC3)c(C#N)cc2c1,70*,45*,71*,0
CC(=O)c1cc2cc(O)ccc2o1,70*,-3,32,73*
C=CCn1c(C2CCCCC2)n[nH]c1=S,3,2,5,22
SMILES,Runt-SMMHC FRET,RanGTP-Impb inh,Runt-CBFb FRET,Hck-Nef inh
N#CC1(C#N)C(c2ccccc2)OC23CCCCC2C1(C#N)C(=N)O3 (centres undefined),61,42*,33,6
COc1ccc(C(=O)NCCNc2nc3ccc(C)cc3cc2C#N)cc1,.,65*,.,.
Fc1ccc(-c2cc3nc(-c4ccccc4)cc(N4CCN(CCN5CCOCC5)CC4)n3n2)cc1,11,22*,4,5
COC(=O)C1=CN(Cc2cccs2)C=C(C(=O)OC)C1c1cccc(O)c1,133*,11,98*,42
CCCC(=O)Nc1nc2ccc(OC)cc2s1,-2,0,-1,-1
Cc1ccccc1NC1=CC(=O)CC(C)(C)C1,-3,4,2,6
Cc1nn(C(C)C(=O)NCCc2cccs2)c(=O)c2nn(-c3ccccc3)c(C)c12 (centres undefined),.,-1,.,.
COc1ccc(N2CCN(C(=O)CNC(=O)c3ccccc3Cl)CC2)cc1,.,-1,.,.
N#CCC(=O)N/N=C/c1ccc(N2N=C(c3ccccc3)CC2c2ccccc2)cc1 (centres undefined),.,99*,.,.
CCOc1cc(C2C(C#N)=C(N)OC(C)=C2C(C)=O)c(Br)c(Br)c1OC(C)C (centres undefined),-5,-4,-4,5
